The values that follow come from ChEMBL document CHEMBL1150156, “Semisynthesis of new sarcophine derivatives with chemopreventive activity” (J Nat Prod, 2002).

A value given as a limit tells only on which side of the number the result lay.

Data set [1] in a line: Cytotoxicity against human Raji cells assessed as cell viability at 100 molar ratio. It is filed as cell-based. The settings on record: read-out: Activity. A digest of the protocol:
(§1)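 Raji cells (EBV nonproducer type) serve as indicator cells in the TPA-induced EBV-EA activation assay. Sample is dosed as a mol ratio to TPA, with TPA at 32 pmol; ×1000 corresponds to 32 nmol/mL sample. Viability of the indicator cells is reported as a percentage.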

The subject of data set [2] is Raji. Nature of the data set: Inhibition of TPA-induced EBV-early antigen activation in human Raji cells assessed as early antigen induction at 500 molar ratio relative to TPA. To be noted: human gammaherpesvirus 4. It is filed as cell-based. The essentials:
(§2)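 EBV early antigen induction is measured in Raji cells (virus nonproducer type) stimulated with TPA at 32 pmol. Sample concentration is expressed as mol ratio/TPA; ×1000 equals 32 nmol/mL. EA induction is expressed as a percentage of the positive (TPA-only) value, set as 100%.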

A short description of data set [3]: Cytotoxicity against human Raji cells assessed as cell viability at 1000 molar ratio. It is filed as cell-based. To be noted: read-out: Activity. The essentials:
as §1

Data set [4] can be described thus: Cytotoxicity against human Raji cells assessed as cell viability at 10 molar ratio. It is filed as cell-based. The settings on record: read-out: Activity. The essentials:
as §1

Data set [5] relates to Raji. Nature of the data set: Inhibition of TPA-induced EBV-early antigen activation in human Raji cells assessed as early antigen induction at 10 molar ratio relative to TPA. To be noted: human gammaherpesvirus 4.
Data set [6] relates to Raji. Put plainly: Inhibition of TPA-induced EBV-early antigen activation in human Raji cells assessed as early antigen induction at 1000 molar ratio relative to TPA. It is filed as cell-based. The settings on record: human gammaherpesvirus 4. The essentials:
as §2

Data set [7] deals with Raji. Nature of the data set: Inhibition of TPA-induced EBV-early antigen activation in human Raji cells assessed as early antigen induction at 100 molar ratio relative to TPA. It is filed as cell-based. The settings on record: human gammaherpesvirus 4. The essentials: as §2
A short description of data set [8]: Cytotoxicity against human Raji cells assessed as cell viability at 500 molar ratio. The data set is classed as cell-based. To be noted: read-out: Activity. The essentials: as §1

For the compound `C/C1=C\C=C(\[C@@](C)(O)CO)C[C@@H](O)/C(C)=C/CC[C@]2(C)O[C@H]2CC1`, the viability at 100 molar ratio in data set [1] was over 80%. The EBV early antigen induction (% of TPA control) in the data set with Raji [2] was found to be 54.2%. In addition, the viability at 1000 molar ratio in data set [3] was found to be 60%. Moreover, in data set [4], the viability at 10 molar ratio is over 80%. In addition, the EBV early antigen induction relative to TPA in the data set on Raji [5] was 92.6%. Also, the EBV early antigen induction (% of TPA-only control) with Raji [6] was determined as 5.7%; with Raji [7], 72.9%. For the same compound, the viability at 500 molar ratio in data set [8] is over 80%.

Take `C/C1=C\C=C(\[C@@](C)(O)CO)C[C@H](O)/C(C)=C/CC[C@]2(C)O[C@H]2CC1`: in data set [1], the viability at 100 molar ratio was over 80%. Besides, the EBV early antigen induction (% of TPA control) with Raji [2] came to 55.8%. Also, the viability at 1000 molar ratio in data set [3] was 60%. In data set [4], the viability at 10 molar ratio is over 80%. Also, the EBV early antigen induction relative to TPA in the data set on Raji [5] was 93.8%. Moreover, the EBV early antigen induction (% of TPA-only control) with Raji [6] stood at 5.9%; in the data set with Raji [7] it was 74.6%. The viability at 500 molar ratio in data set [8] was over 80%.

Take `C/C1=C\C=C(\[C@@](C)(O)CO)CC/C(C=O)=C/CC[C@]2(C)O[C@H]2CC1`: the viability at 100 molar ratio in data set [1] is over 80%. For the same compound, the EBV early antigen induction (% of TPA control) in the data set with Raji [2] came out at 52.4%. For the same compound, the viability at 1000 molar ratio in data set [3] is 60%. In data set [4], the viability at 10 molar ratio was over 80%. Further, in the data set on Raji [5], the EBV early antigen induction relative to TPA was determined as 90.6%. In addition, the EBV early antigen induction (% of TPA-only control) worked out at 3.6% in the data set with Raji [6] and 71.3% with Raji [7]. Further, in data set [8], the viability at 500 molar ratio was over 80%.

On to `CC1=C2CC/C(C=O)=C/CC[C@]3(C)O[C@H]3CC/C(C)=C/[C@@H]2OC1=O`, for which the viability at 100 molar ratio in data set [1] is over 80%. In addition, the EBV early antigen induction (% of TPA control) in the data set on Raji [2] was determined as 60.8%. Further, the viability at 1000 molar ratio in data set [3] was 60%. Also, the viability at 10 molar ratio in data set [4] is over 80%. Besides, the EBV early antigen induction relative to TPA with Raji [5] was 96%. Besides, the results for the EBV early antigen induction (% of TPA-only control) in the data set with Raji [6] and with Raji [7] were 12.7% and 81.3%, respectively. In addition, the viability at 500 molar ratio in data set [8] was over 80%.

On to `C/C(CO)=C1\CC/C(C)=C/CC[C@]2(C)O[C@H]2CC/C(C)=C/[C@@H]1O`, for which the viability at 100 molar ratio in data set [1] is over 80%. The EBV early antigen induction (% of TPA control) with Raji [2] was found to be 57.3%. Moreover, the viability at 1000 molar ratio in data set [3] came out at 60%. Besides, the viability at 10 molar ratio in data set [4] was over 80%. Further, the EBV early antigen induction relative to TPA in the data set on Raji [5] came to 94.1%. In addition, the EBV early antigen induction (% of TPA-only control) in the data set with Raji [6] is 9.6%; in the data set with Raji [7], 75.5%. Moreover, the viability at 500 molar ratio in data set [8] is over 80%.

For `C/C1=C\C=C(\[C@@](C)(O)CO)CC(=O)/C(C)=C/CC[C@]2(C)O[C@H]2CC1`, in data set [1], the viability at 100 molar ratio is over 80%. The EBV early antigen induction (% of TPA control) in the data set with Raji [2] came out at 56.7%. Further, the viability at 1000 molar ratio in data set [3] came to 60%. Besides, the viability at 10 molar ratio in data set [4] is over 80%. For the same compound, in the data set on Raji [5], the EBV early antigen induction relative to TPA came out at 94%. In addition, the EBV early antigen induction (% of TPA-only control) with Raji [6] was 8.3%; in the data set on Raji [7] it was 75.1%. Further, the viability at 500 molar ratio in data set [8] was over 80%.

As for `CC1=C2CC/C(C)=C/CC[C@]3(C)O[C@H]3CC/C(C)=C/[C@@H]2OC1=O` [SARCOPHINE], the viability at 100 molar ratio in data set [1] was over 80%. Further, in the data set on Raji [2], the EBV early antigen induction (% of TPA control) amounted to 67.5%. For the same compound, the viability at 1000 molar ratio in data set [3] was 60%. The viability at 10 molar ratio in data set [4] is over 80%. Further, in the data set on Raji [5], the EBV early antigen induction relative to TPA is 100%. Also, the EBV early antigen induction (% of TPA-only control) in the data set on Raji [6] worked out at 19.6%; with Raji [7] it was 84%. Also, the viability at 500 molar ratio in data set [8] is over 80%.

Turning to `C/C1=C\C=C(\C(C)C)[C@@H](O)C/C(C)=C/CC/C(C)=C/CC1`, in data set [1], the viability at 100 molar ratio was over 80%. Also, in the data set with Raji [2], the EBV early antigen induction (% of TPA control) stood at 60.4%. In data set [3], the viability at 1000 molar ratio came out at 50%. Also, the viability at 10 molar ratio in data set [4] is over 80%. For the same compound, the EBV early antigen induction relative to TPA in the data set with Raji [5] was 97.3%. Also, the EBV early antigen induction (% of TPA-only control) is 11.7% in the data set on Raji [6] and 79.1% in the data set on Raji [7]. Further, the viability at 500 molar ratio in data set [8] is over 80%.

For `CC1=C2C[C@H](O)/C(C)=C/CC[C@]3(C)O[C@H]3CC/C(C)=C/[C@@H]2OC1=O`, in data set [1], the viability at 100 molar ratio is over 80%. Also, the EBV early antigen induction (% of TPA control) in the data set on Raji [2] was determined as 62.8%. The viability at 1000 molar ratio in data set [3] came out at 60%. For the same compound, the viability at 10 molar ratio in data set [4] is over 80%. Moreover, the EBV early antigen induction relative to TPA in the data set on Raji [5] is 100%. The results for the EBV early antigen induction (% of TPA-only control) in the data set on Raji [6] and in the data set with Raji [7] were 14.2% and 81.3%, respectively. Further, in data set [8], the viability at 500 molar ratio is over 80%.
